A selection: hits, their analogues and other compounds. The true share with any hit is near 4.1%.
UBC13 polyUb: UBC13 polyubiquitin chain formation inhibitors, primary screen, biochemical, TR-FRET, uHTS. Ubiquitin-conjugating enzyme E2 N (Homo sapiens), P61088. inhibition, % at 20 µM. actives 0.47% (n = 330,000); in the data active = inhibition above about 45%, passing the limit was not always enough
Apaf1 inhib: inhibitors of human Apaf-1 apoptosome, primary screen, biochemical, DEVD-Rh110 fluorescence, uHTS; Apoptotic protease-activating factor 1 (Homo sapiens), O14727; reconstituted apoptosome caspase-3 activity; inhibition, % at 20 µM; actives 0.71% (n = 330,000); active = inhibition of at least 40% at 20 µM
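Assay system – apoptosome proteins · Medium – Hepes buffer, pH 7.5 · Also added – cytochrome c with DEVD-Rh110 · Timing – 30 min compound preincubation, 50 min activation, room temperature · Detection – Rh110 fluorescence, excitation 480 nm, emission 540 nm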
Mdm2 MdmX PPI: inhibitors of human Mdm2-MdmX association, primary screen, cell-based, luminescence, split luciferase, SaOS-2, uHTS. SaOS-2 split-luciferase Mdm2/MdmX complementation. AID 485346, 2010. actives 3% (n = 330,000). Protein Mdm4 (Homo sapiens) + E3 ubiquitin-protein ligase Mdm2 (Homo sapiens), …. inhibition, % at 8 µM;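 active = inhibition of at least 50% at 8 µM in the primary screen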
Target sequence (O15151 whole entry, looked up): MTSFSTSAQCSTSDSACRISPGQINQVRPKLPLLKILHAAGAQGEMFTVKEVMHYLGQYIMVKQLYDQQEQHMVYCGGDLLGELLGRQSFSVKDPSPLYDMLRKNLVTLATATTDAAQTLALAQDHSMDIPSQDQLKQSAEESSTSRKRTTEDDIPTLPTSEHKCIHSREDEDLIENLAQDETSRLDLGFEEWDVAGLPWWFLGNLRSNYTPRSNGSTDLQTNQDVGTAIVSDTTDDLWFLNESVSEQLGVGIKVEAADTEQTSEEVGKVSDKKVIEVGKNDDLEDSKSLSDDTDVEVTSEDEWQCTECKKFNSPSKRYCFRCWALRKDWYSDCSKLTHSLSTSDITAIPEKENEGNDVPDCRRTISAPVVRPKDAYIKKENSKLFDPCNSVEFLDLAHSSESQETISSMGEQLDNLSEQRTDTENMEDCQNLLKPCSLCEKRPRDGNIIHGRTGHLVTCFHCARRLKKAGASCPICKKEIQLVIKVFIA
Target sequence (Q00987 whole entry, looked up): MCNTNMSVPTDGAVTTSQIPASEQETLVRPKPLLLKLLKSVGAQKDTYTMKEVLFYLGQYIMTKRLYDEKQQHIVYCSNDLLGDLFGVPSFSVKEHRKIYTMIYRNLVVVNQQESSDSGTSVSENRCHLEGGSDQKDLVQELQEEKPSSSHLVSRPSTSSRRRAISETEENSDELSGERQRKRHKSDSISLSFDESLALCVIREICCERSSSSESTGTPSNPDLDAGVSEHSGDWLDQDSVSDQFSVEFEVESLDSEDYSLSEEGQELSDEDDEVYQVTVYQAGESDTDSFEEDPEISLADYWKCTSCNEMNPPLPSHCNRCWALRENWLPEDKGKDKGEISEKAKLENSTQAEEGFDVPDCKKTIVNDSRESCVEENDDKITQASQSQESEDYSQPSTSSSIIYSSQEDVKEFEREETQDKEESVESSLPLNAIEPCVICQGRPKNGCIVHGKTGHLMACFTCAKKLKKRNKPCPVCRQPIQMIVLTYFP
UPR XBP1 act: activators of adaptive XBP1 UPR arm, primary screen, cell-based, CHO-XBP1 luciferase reporter, luminescence, uHTS | actives 0.33% (n = 330,000) | IRE1-XBP1 UPR activation; percent of tunicamycin response, DMSO as zero | activation, % at 20 µM | AID 463104, 2010;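 active = versus positive control, 20 µM dose yields 30% or more activation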
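Material – CHO cell line with stable XBP1 luciferase reporter · Buffer or medium – F12 plus 10% FBS · Compound – single point, 20 µM final compound, 1% DMSO · Schedule – 16-18 h cell attachment at 37 °C, then 6 h compound exposure · Signal – Steady-Glo luminescence read · Benchmarks – high control tunicamycin 10 µg/mL final, low control DMSO vehicle only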
UPR CHOP act: activators of apoptotic CHOP UPR arm, primary screen, cell-based, CHO-CHOP luciferase reporter, luminescence, uHTS; actives 0.34% (n = 330,000); activation, % at 10 µM; UPR activation; percent of tunicamycin response over DMSO baseline; AID 449763, 2010;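 active = at 10 µM dose, activation of 40% or more, normalized to positive control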
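Assay system: CHO-CHOP cells, stable luciferase reporter of PERK-eIF2a-CHOP signalling / Buffer or medium: F12 plus 10% serum / Compound dosing: one dose, 10 µM in 0.5% DMSO / Times: 6 h compound treatment, 37 °C / Technique: luciferase luminescence / Read-out: % reporter activation, DMSO baseline versus tunicamycin full activation / Benchmarks: tunicamycin and DMSO controls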
CHOP UPR conf: activators of apoptotic CHOP UPR arm, confirmation, cell-based, CHO-CHOP luciferase reporter, single concentration; actives 64% (n = 1,000); activation, % at 10 µM; CHO-CHOP cells, CHOP-luciferase reporter luminescence; percent of tunicamycin response, DMSO as zero; shares compounds with UPR CHOP act; AID 463112, 2010; in the data active = activation above about 33%
A number is an active result; . = inactive; / = no result shown.

SMILES	UBC13 polyUb	Apaf1 inhib	Mdm2 MdmX PPI	UPR XBP1 act	UPR CHOP act	CHOP UPR conf
CCSC1(SCC)N=C(N)C2(C#N)C(c3ccc(F)cc3)C12C#N (stereo unspecified)	.	.	.	.	61	124
CCN=c1scc(C)n1/N=C/c1ccc(O)c(O)c1O	.	.	.	.	79	.
COc1ccc(Oc2nc(-c3ccccn3)nc3ccccc23)cc1	.	.	.	.	52	.
COc1ccccc1N1CCN(C(=O)C2CC2)CC1	.	.	.	.	.	/
Clc1cccc(CN2CCSCC2)c1	.	.	.	.	.	/
O=C1ON=C(c2ccc(Cl)cc2)/C1=C/c1ccc(O)cc1	.	.	.	.	107	.
CC(C)Cc1nc(N2CCN(C(=O)C(C)C)CC2)c(C#N)c2c1CCC2	.	.	.	.	40	.
Cc1noc(N)c1C1(O)C(=O)Nc2c(Cl)cc(Cl)cc21 (stereo unspecified)	.	.	.	.	.	/
O=C(CCN1C(=O)/C(=C/c2cccs2)SC1=S)Nc1cccc(O)c1	.	.	.	.	.	/
O=C1C(C2=NC(c3ccccn3)C3C(=O)N(c4ccc(OC(F)(F)F)cc4)C(=O)C23)=C(O)c2ccccc21 (stereo unspecified)	.	.	.	.	42	.
CC(=O)N/C(=N\c1nc(C)cc(C)n1)Nc1ccc(Cl)cc1Cl	.	.	.	.	49	.
CC1CCN(c2c(NCc3ccc(C(=O)N(C)C4CCCCC4)cc3)c(=O)c2=O)CC1	.	.	.	.	.	/
Cc1ccc(NC(=O)c2ccc(Cl)c(N3C(=O)C=CC3=O)c2)cc1	.	.	.	.	88	.
O=[N+]([O-])/C=C\c1ccc(N2CCOCC2)cc1	.	.	.	.	52	126
c1ccc(Oc2nc(-c3ccccn3)nc3ccccc23)cc1	.	.	.	.	41	.
COc1cc(/C=C2\SC(=Nc3ccccc3)N(CCc3c[nH]c4ccccc34)C2=O)ccc1OC(C)C(=O)O (stereo unspecified)	.	.	.	.	.	/
O=C(N/N=C/c1ccccn1)c1cc([N+](=O)[O-])cc([N+](=O)[O-])c1	.	.	.	.	45	65
Cn1ncc(N=Cc2c(O)ccc3ccccc23)c1C(=O)N1CCOCC1	.	.	.	.	.	/
CSC(=S)N/N=C(\C)c1ccccc1	.	.	.	.	109	79
c1ccc(CN2CCN(c3nc(-c4ccccn4)nc4ccccc34)CC2)cc1	.	.	.	.	82	.
O=C(Nc1cc(S(=O)(=O)N2CCCCC2)ccc1Cl)c1ccc(F)cc1	.	.	.	.	.	/
Cc1ccccc1NC(=O)CSc1nc2cc3c(cc2cc1C)CCC3	.	.	.	.	.	/
O=C(/C=C/c1ccc(O)c(O)c1)c1ccc(S(=O)(=O)N2CCCCCC2)cc1	.	.	.	.	90	.
CS(=O)(=O)Nc1ccccc1C(=O)Nc1cccc(Cl)c1	.	.	.	.	.	/
CCn1ccnc1CN(C)Cc1c(C(=O)N2C[C@@H](C)O[C@@H](C)C2)nc2ccc(Cl)cn12	.	.	.	.	.	/
SMILES	UBC13 polyUb	Apaf1 inhib	Mdm2 MdmX PPI	UPR XBP1 act	UPR CHOP act	CHOP UPR conf
COc1cc(C(=O)N2CCC(n3cnc4cc(F)ccc43)CC2)cc(OC)c1OC	.	.	.	.	.	/
Cn1c(C(=O)NCCN2CCOCC2)cc2c(=O)n(C)c3ccccc3c21	.	.	.	.	.	/
Oc1c(Cl)cc(CN2CCCCC2)c2cccnc12	.	.	.	.	84	74
O=C(NNC(=S)NC(=O)c1cccnc1)c1ccc(Cl)cc1	.	.	.	.	.	/
CCC(C(=O)NC1CCCC1)N(C(=O)c1snc(C(N)=O)c1N)c1ccc(OC)c(OC)c1 (stereo unspecified)	.	.	.	.	.	/
COc1ccc(C2=CC(=O)N(Nc3ccccc3)C2=O)cc1	.	.	.	.	48	149
COCCN=c1scc(-c2cccs2)n1/N=C/c1ccc(O)c(O)c1O	.	.	.	.	347	104
O=C(Nc1nc2c(F)cc(F)cc2s1)c1ccccn1	.	.	.	.	83	186
Cc1ccc(NC(=O)CSc2nc3[nH]ncc3c(=O)[nH]2)cc1	.	.	.	.	.	/
O=C(OCCc1ccccc1)c1cc(O)c(O)c(O)c1	.	.	.	.	118	.
O=C(O)c1ccc(-c2nc(-c3ccccc3)c(-c3ccccc3)[nH]2)cc1	.	.	.	.	.	/
CCn1c(O)c(C2=c3ccccc3=NC2=O)c2cc(Br)ccc21	.	.	.	.	111	83
CCN(CC)C(=O)c1cc([N+](=O)[O-])cc2c1-c1ccc([N+](=O)[O-])cc1C2=C(C#N)C#N	.	.	.	.	169	.
O=C(Nc1cccc(C(F)(F)F)c1)Nc1ccon1	.	.	.	.	.	/
O=c1nc(Nc2cccc(Cl)c2)oc2cc(Cl)oc(=O)c12	.	.	.	.	41	73
Cn1nccc1C(=O)NC1CCN(Cc2ccccc2)CC1	.	.	.	.	.	/
CCN(C(=O)CSc1nc(-c2cccs2)nc2ccccc12)C1CCS(=O)(=O)C1 (stereo unspecified)	.	.	.	.	.	/
CC1CCN(c2cc(N3CCN(C(=O)c4ccc(F)c(F)c4)CC3)c([N+](=O)[O-])cc2F)CC1	.	.	.	.	.	/
Cc1cc(C)nc(S/C=C/C(=O)c2ccccc2F)n1	.	.	.	.	73	.
Cc1ccc(Nc2nc(CSc3nnc(-c4ccc(F)cc4)n3C)cs2)cc1	.	.	.	.	.	/
COc1ccc(C(=O)N2CCC(n3c(C)nc4cc(F)ccc43)CC2)cc1	.	.	.	.	.	/
CCN(Cc1ccncc1)C(=O)c1ccccc1NS(=O)(=O)c1ccc(Br)cc1	.	.	.	.	.	/
N#C/C(=N\Nc1ccc(F)cc1)C(=O)C1CC1	.	.	.	.	.	/
Cc1noc2ncnc(Sc3ccc(Br)cc3)c12	.	.	.	.	229	124
C/C(=N\NC(=O)c1ccncc1)c1cc2ccccc2o1	.	.	.	.	115	.
O=C1OC2(CCCCC2)OC(=O)C1=CNc1ccc2c(c1)OCO2	.	.	.	.	.	/
C/C(=N\NC(=O)c1cc(O)ccc1O)c1cccc(NC(=O)c2ccc(Cl)cc2)c1	.	.	.	.	72	.
S=C(Nc1ccccn1)c1ccccn1	.	.	.	.	165	126
CCN(CC(=O)Nc1cccc(OC)c1)c1ncnc2sc(C)c(C)c12	.	.	.	.	.	/
